Calls of active or inactive are those of the source. The rule behind the calls is not given here.

The results in this text go back to ChEMBL document CHEMBL2169780, “Design and synthesis of neuroprotective methylthiazoles and modification as NO-chimeras for neurodegenerative therapy” (J Med Chem, 2012).

The nature of data set [1]: Neuroprotective activity against oxygen-glucose deprivation-induced toxicity in Sprague-Dawley rat primary cortical neurons at 50 uM […] measured after 24 hrs by MTT assay relative to clomethiazole. The class given is functional, Cerebral cortex neuron. (In general: Tetrazolium dyes change colour on reduction, which living cells bring about.)
In data set [2] the test system is Cerebral cortex neuron. Kind of data set: Activation of Gamma-aminobutyric acid type-A receptor in Sprague-Dawley rat primary cortical neurons assessed as inhibition of glutamate-induced cytotoxicity at 50 uM […] measured after 24 hrs by MTT assay. In kind it is cell-based.
For data set [3], the system named is Cerebral cortex neuron. The data set can be described thus: Activation of Gamma-aminobutyric acid type-A receptor in Sprague-Dawley rat primary cortical neurons assessed as inhibition of glutamate-induced cytotoxicity at 50 uM incubated for 1 hr prior to glutamate-challenge measured after 24 hrs by MTT assay in presence of picrotoxin. The class given is cell-based.

The next data set has as its system Mus musculus. The data set can be described thus: Procognitive activity in C57BL/6 mouse assessed as reversal of scopolamine-induced memory deficit at 4.5 umol/kg, ip administered 10 mins post scopolamine-challenge and 20 mins prior to training measured after 24 hrs by step-through passive avoidance test. In kind it is functional, organism-based. Summed up: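 Male C57BL/6 mice, 8–10 weeks. Scopolamine 1.0 mg/kg i.p. given 30 min before training; drug at 4.5 µmol/kg i.p. given 20 min before training. At 24 h after training, latency to enter the dark compartment was recorded without shock. One-way ANOVA with Bonferroni test.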

The test system of data set [4] is Brain. The data set can be described thus: Drug uptake in C57BL/6 mouse brain assessed as beta-Phenyl-4-methyl-5-thiazoleethanol level at 4.5 umol/kg, ip after 20 mins. In kind it is ADME, organism-based. The note with it: in vivo. A digest of the protocol:
(§1)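 Male C57BL/6 mice, 8–10 weeks, dosed i.p. at 4.5 µmol/kg, four per drug. Brains taken 20 min later and extracted in cold acetonitrile/MeOH (1:1) with internal standard. Parent and metabolite quantified by LC-MS/MS in MRM mode against brain-matrix calibration of 1–100 ng/mL. Mean ± SEM, n=4.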

Data set [5] is described as follows: Drug uptake in C57BL/6 mouse brain at 4.5 umol/kg, ip after 20 mins. The class given is ADME, organism-based. The conditions noted are these: read-out: Drug uptake. Summed up:
as §1

A further data set relates to Hippocampus. The data set can be described thus: Neuroprotective activity against amyloid beta-induced long term potentiation impairment in human APP […] mutant and PS1 M146L mutant transgenic mouse hippocampal slice at 100 uM incubated for 5 mins by field excitatory post-synaptic potential analysis. The class given is functional, tissue-based. Summed up: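 APP/PS1 (line 6.2) hippocampal slices, 400 µm, kept at 29°C in oxygenated saline. CA1 fEPSPs recorded in stratum radiatum after a 15 min baseline at about 35% of maximal response. Compound at 100 µM perfused 5 min before theta-burst tetanus of the Schaffer collaterals. LTP analysed at 50–80 min by two-way ANOVA.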

The nature of data set [6]: Chemical stability of the compound in phosphate buffer at pH 7.4 after 5 days by HPLC-UV analysis. In kind it is physicochemical. The conditions noted are these: pH 7.4, 120 h. Summed up: (§2)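 10 µM compound plus 10 µM internal standard in 100 mM phosphate buffer, pH 7.4, 2% DMSO final, held at room temperature in the autosampler. Repeated HPLC injections with UV detection at 254 nm and a C18 gradient. Parent-to-standard peak-area ratio divided by the time-zero value gives % remaining.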

Data set [7] is described as follows: Half life of the compound in phosphate buffer at pH 7.4 by HPLC-UV analysis. In kind it is physicochemical. A digest of the protocol: as §2
Data set [8] is described as follows: Neuroprotective activity against oxygen-glucose deprivation-induced toxicity in Sprague-Dawley rat primary cortical neurons assessed as increase in cell survival at 50 uM […] measured after 24 hrs by MTT assay relative to vehicle-treated control. The class given is functional, Cerebral cortex neuron.
Data set [9] concerns Brain. Kind of data set: Drug uptake in C57BL/6 mouse brain assessed as [1-[beta-(4-Methyl-5-thiazolyl)ethanol]-4-(3-pyridinyl)]-1H-1,2,3-triazole level at 4.5 umol/kg, ip after 20 mins. In kind it is ADME, organism-based. The note with it: in vivo. Summed up:
as §1

On to `COC(c1ccccc1)c1scnc1C` (centres undefined), for which, in data set [1], the Activity is recorded as 110.2%.
The same measure, in the same setting: the value for `Cc1ccc2c(c1)c1c(n2CCc2scnc2C)CCN(C)C1` was 15.4%; that for `Cc1ncsc1C(c1ccccc1)n1cc(Cc2ccccc2)nn1` (centres undefined) was 88.3%.
With `Cc1ncsc1C(OCCOCCO)c1ccccc1` (centres undefined), the result in the data set with Cerebral cortex neuron [2] was Active. Besides, the result in the data set with Cerebral cortex neuron [3] was inactive. In data set [1], the Activity worked out at 114.1%.
With `NCc1cc(O)no1`, the outcome in the data set with Cerebral cortex neuron [2] was Active. Besides, the result in the data set with Cerebral cortex neuron [3] was inactive.
On to `Cc1ncsc1C(O)c1ccc(Cl)cc1` (centres undefined), for which the Activity in [1] is recorded as 25%.
The molecule `Cc1ncsc1C(O)c1ccc(F)cc1` (centres undefined) returned an Activity in [1] of 36.8%.
As to `Cc1ncsc1C(c1ccccc1)n1cc(-c2ccncc2)nn1` (centres undefined), the Activity in [1] turned out to be 90.2%.
With `Cc1ncsc1C(CO[N+](=O)[O-])c1ccccc1` (centres undefined), the result in the data set with Mus musculus and in the data set on Hippocampus was Active. Moreover, in the data set with Brain [4], the Drug uptake was 9.5 ng/mL. In addition, in data set [5], the concentration at 20 min was 9.5 ng/mL. Moreover, the Stability entry in [6] is on record as “Stable”.
By half-life is commonly meant the time in which the quantity being followed falls by half. Lower therefore signals rapid decline. Consider `Cc1ncsc1C(OC(=O)C1(CO[N+](=O)[O-])CC1)c1ccccc1` (centres undefined), for which the half-life in [7] worked out at 0.578 h.
Molecule `Cc1ncsc1C(CO)c1ccc(-c2cccnc2)cc1` (centres undefined) registered an Activity in data set [1] of 25%.
On the same count and under the same terms, the value for `Cc1ncsc1C(c1ccccc1)n1cc(-c2ccsc2)nn1` (centres undefined) was 62%.
Still for that read-out and setting: the value for `Cc1ncsc1C(c1ccccc1)n1cc(-c2cncn2C)nn1` (centres undefined) was 93.9%; that for `Cc1ncsc1C(c1ccccc1)n1cc(-c2cccnc2)nn1` (centres undefined) was 108%; that for `Cc1ncsc1C(c1ccc(F)cc1)n1cc(-c2cccnc2)nn1` (centres undefined) was 87.2%.
`Cc1ncsc1C(Cc1ccccc1)O[N+](=O)[O-]` (centres undefined): in data set [6], the Stability result is recorded as “Stable”.
As for `Cc1ncsc1CCCl` [CLOMETHIAZOLE], the result in the data set with Hippocampus was inactive. Moreover, in data set [8], the Activity was found to be 30%.
Turning to `Cc1ncsc1C(O)c1ccccc1` (centres undefined), in data set [1], the Activity is reported as 94%.
Still for that read-out and setting: the value for `Cc1ncsc1C(CO)n1nncc1-c1cccnc1` (centres undefined) was 92.9%; that for `Cc1ncsc1C(c1ccccc1)n1ccnn1` (centres undefined) was 58.1%.
Take `Cc1ncsc1C(NC(=O)OCC1(CO[N+](=O)[O-])CC1)c1ccccc1` (centres undefined): the result in the data set with Mus musculus was Active. The same molecule showed a half-life in data set [7] of 50 h. Moreover, the result in the data set on Hippocampus was inactive.
In data set [1], `Cc1ncsc1CCn1ccnn1` gave an Activity of 51.5%.
For `Cc1ncsc1C(CO)c1ccccc1` (centres undefined), the concentration at 20 min in data set [5] came out at 32.9 ng/mL. The outcome with Cerebral cortex neuron [2] was Active. In addition, the result in the data set on Cerebral cortex neuron [3] was inactive. Further, the Activity in [1] is given as 99.6%.
`Cc1ncsc1C(OC(=O)C1(C)CC1)c1ccccc1` (centres undefined) showed a half-life in data set [7] of 6.33 h.
On to `Cc1ncsc1C(OCCOCCO[N+](=O)[O-])c1ccccc1` (centres undefined), for which the result in the data set with Mus musculus was Active. The Stability entry in data set [6] is listed as “Stable”.
Regarding `Cc1ncsc1C(CO[N+](=O)[O-])n1cc(-c2cccnc2)nn1` (centres undefined), the Drug uptake in the data set on Brain [9] is 76.6 ng/mL. In the data set with Mus musculus, the outcome was Active. Besides, the concentration at 20 min in data set [5] is 2.1 ng/mL. Further, the Stability result in data set [6] was “Stable”.
Regarding `Cc1ncsc1C(CO[N+](=O)[O-])c1ccc(F)cc1` (centres undefined), the outcome in the data set on Mus musculus was Active. Further, in [6], the Stability entry is on record as “Stable”.
Regarding `Cc1ncsc1C(CO)n1cc(-c2cccnc2)nn1` (centres undefined), the concentration at 20 min in data set [5] turned out to be 56.4 ng/mL. The result in the data set on Cerebral cortex neuron [2] was Active. In addition, the outcome in the data set with Cerebral cortex neuron [3] was inactive. The molecule further had an Activity in data set [1] of 107.3%.
Consider `Cc1ncsc1C(c1ccccc1)n1cc(-c2ccccc2)nn1` (centres undefined), for which the Activity in data set [1] came to 57.6%.
Still for that read-out and setting: the value for `Cc1ncsc1C(c1ccccc1)n1cc(-c2cncc(O)c2)nn1` (centres undefined) was 104%; that for `Cc1ncsc1CCO` was 14.11%.
In the case of `Cc1ncsc1C(NC(=O)C1(CO[N+](=O)[O-])CC1)c1ccccc1` (centres undefined), the Stability entry in data set [6] is “Stable”.
`Cc1ncsc1C(c1ccccc1)n1cc(-c2ccccn2)nn1` (centres undefined) registered an Activity in data set [1] of 50.9%.
For `Cc1ncsc1C(O)Cc1ccccc1` (centres undefined), the Activity in [1] came out at 102%.
Still for that read-out and setting: the value for `Cc1ncsc1C(CO)c1ccc(F)cc1` (centres undefined) was 98.9%; that for `Cc1ncsc1CCn1cc(-c2ccccc2)nn1` was 53.9%.
The same measure, in the same setting: the value for `Cc1ncsc1C(O)Cc1ccc(F)cc1` (centres undefined) was 101%.
As to `Cc1ncsc1C(NC(=O)OCCCCO[N+](=O)[O-])c1ccccc1` (centres undefined), in the data set with Mus musculus, the result was Active. The Stability entry in data set [6] is “Stable”.
The matching figures for `Cc1ncsc1C(CO[N+](=O)[O-])n1nncc1-c1cccnc1` (centres undefined): “Active” and “Stable”.
For the molecule `Cc1ncsc1CCn1cc(-c2cccnc2)nn1`, in the data set on Cerebral cortex neuron [3], the result was inactive. In addition, the Activity in data set [1] turned out to be 99.6%.
